Assay results taken from ChEMBL document CHEMBL1152380, “The synthesis and biological evaluation of a novel series of C7 non-basic substituted fluoroquinolones as antibacterial agents” (2009).
≈ marks a conversion by molar mass, not a printed value.

What was measured:
Assay type in all cases: functional
Staphylococcus aureus [1] = assay: Antibacterial activity against Staphylococcus aureus ATCC 25923 by microbroth dilution technique
Outline: (§1)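 MIC, taken as the lowest drug concentration that prevents visible growth, determined by broth microdilution following the National Committee for Clinical and Laboratory Standards method. Strains were reference strains from the American Type Culture Collection or clinical isolates from the hospital culture collection.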

Staphylococcus aureus [2] = assay: Antibacterial activity against multidrug-resistant Staphylococcus aureus clinical isolates by microbroth dilution technique
Streptococcus pneumoniae [3] = assay: Antibacterial activity against Streptococcus pneumoniae ATCC 49619 by microbroth dilution technique
Outline: (§2)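 Broth microdilution run to the National Committee for Clinical and Laboratory Standards method. MIC is taken as the lowest drug concentration that prevents visible bacterial growth. Strains were clinical isolates from a hospital culture collection or ATCC reference strains.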

Streptococcus pneumoniae [4] = assay: Antibacterial activity against multidrug-resistant Streptococcus pneumoniae clinical isolates by microbroth dilution technique
[5] = system: Staphylococcus epidermidis; assay: Antibacterial activity against Staphylococcus epidermidis ATCC 12228 by microbroth dilution technique; outline: as §1
Enterococcus faecalis = assay: Antibacterial activity against Enterococcus faecalis ATCC 29212 by microbroth dilution technique; outline: as §1
Escherichia coli = assay: Antibacterial activity against Escherichia coli ATCC 25922 by microbroth dilution technique; outline: as §1
Pseudomonas aeruginosa [6] = assay: Antibacterial activity against Pseudomonas aeruginosa ATCC 27853 by microbroth dilution technique; outline: as §2
Pseudomonas aeruginosa [7] = assay: Antibacterial activity against multidrug-resistant Pseudomonas aeruginosa clinical isolates by microbroth dilution technique
[8] = Staphylococcus aureus, ATCC 25923, read-out: MIC
[9] = Streptococcus pneumoniae, ATCC 49619, read-out: MIC
[10] = Streptococcus pneumoniae, read-out: MIC
[11] = Staphylococcus epidermidis, ATCC 12228, read-out: MIC
[12] = Enterococcus faecalis, ATCC 29212, read-out: MIC
[13] = Escherichia coli, ATCC 25922, read-out: MIC
[14] = Pseudomonas aeruginosa, ATCC 27853, read-out: MIC
[15] = Pseudomonas aeruginosa, read-out: MIC

| SMILES | MIC (Staphylococcus aureus [1]; [8]) [µg/mL] | MIC (Staphylococcus aureus [2]) [µg/mL] | MIC (Streptococcus pneumoniae [3]; [9]) [µg/mL] | MIC (Streptococcus pneumoniae [4]; [10]) [µg/mL] | MIC [5, 11] [µg/mL] | MIC (Enterococcus faecalis; [12]) [µg/mL] | MIC (Escherichia coli; [13]) [µg/mL] | MIC (Pseudomonas aeruginosa [6]; [14]) [µg/mL] | MIC (Pseudomonas aeruginosa [7]; [15]) [µg/mL] | MIC (Staphylococcus aureus [1]) [µg/mL] | MIC (Streptococcus pneumoniae [3]) [µg/mL] | MIC [5] [µg/mL] | MIC (Enterococcus faecalis) [µg/mL] | MIC (Pseudomonas aeruginosa [7]) [µg/mL] | MIC (Streptococcus pneumoniae [4]) [µg/mL] | MIC (Escherichia coli) [µg/mL] | MIC (Pseudomonas aeruginosa [6]) [µg/mL] |
| --- | --- | --- | --- | --- | --- | --- | --- | --- | --- | --- | --- | --- | --- | --- | --- | --- | --- |
| COC(=O)[C@@H]1C[C@@H](O)CN1c1nc2c(cc1F)c(=O)c(C(=O)O)cn2C1CC1 | 2 (≈ 5.11 µM) | > 32 | 0.5 (≈ 1.28 µM) | 0.5 (≈ 1.28 µM) | 16 (≈ 40.9 µM) | 1 (≈ 2.56 µM) | 8 (≈ 20.4 µM) | 32 (≈ 81.8 µM) | 32 (≈ 81.8 µM) | – | – | – | – | – | – | – | – |
| CC(C)(C)OC(=O)N1CC2CC1CN2c1nc2c(cc1F)c(=O)c(C(=O)O)cn2C1CC1 (stereo not given) | 0.25 (≈ 0.562 µM) | > 32 | 2 (≈ 4.5 µM) | 0.5 (≈ 1.12 µM) | 4 (≈ 9 µM) | 0.5 (≈ 1.12 µM) | 4 (≈ 9 µM) | 32 (≈ 72 µM) | 32 (≈ 72 µM) | – | – | – | – | – | – | – | – |
| O=C(O)c1cn(C2CC2)c2nc(N3CCC[C@H]3CO)c(F)cc2c1=O | 0.5 (≈ 1.44 µM) | > 32 | 0.5 (≈ 1.44 µM) | 0.5 (≈ 1.44 µM) | 8 (≈ 23 µM) | 0.5 (≈ 1.44 µM) | 2 (≈ 5.76 µM) | 32 (≈ 92.1 µM) | 32 (≈ 92.1 µM) | – | – | – | – | – | – | – | – |
| O=C(O)c1cn(C2CC2)c2nc(N3C[C@H](O)C[C@H]3CO)c(F)cc2c1=O | 16 (≈ 44 µM) | > 32 | 8 (≈ 22 µM) | 8 (≈ 22 µM) | > 32 | 4 (≈ 11 µM) | 32 (≈ 88.1 µM) | 32 (≈ 88.1 µM) | 32 (≈ 88.1 µM) | – | – | – | – | – | – | – | – |
| C[C@@H](O)[C@@H]1C[C@@H](O)CN1c1nc2c(cc1F)c(=O)c(C(=O)O)cn2C1CC1 | 32 (≈ 84.8 µM) | > 32 | 2 (≈ 5.3 µM) | 8 (≈ 21.2 µM) | > 32 | 2 (≈ 5.3 µM) | 16 (≈ 42.4 µM) | 32 (≈ 84.8 µM) | 32 (≈ 84.8 µM) | – | – | – | – | – | – | – | – |
| O=C(O)c1cn(C2CC2)c2nc(N3CC4CC3CS4(=O)=O)c(F)cc2c1=O (stereo not given) | 0.016 (≈ 0.0407 µM) | > 32 | 0.063 (≈ 0.16 µM) | 0.031 (≈ 0.0788 µM) | 0.5 (≈ 1.27 µM) | 0.063 (≈ 0.16 µM) | 0.125 (≈ 0.318 µM) | 8 (≈ 20.3 µM) | 32 (≈ 81.3 µM) | – | – | – | – | – | – | – | – |
| O=C(O)c1cn(C2CC2)c2cc(N3CCNCC3)c(F)cc2c1=O [CIPROFLOXACIN] | – | – | – | – | 0.5 (≈ 1.51 µM) | 0.5 (≈ 1.51 µM) | – | – | – | – | – | – | – | – | – | – | – |
| COC(=O)[C@@H]1C[C@@H](n2cc(CO)nn2)CN1c1nc2c(cc1F)c(=O)c(C(=O)O)cn2C1CC1 | 4 (≈ 8.47 µM) | > 32 | 1 (≈ 2.12 µM) | 1 (≈ 2.12 µM) | 8 (≈ 16.9 µM) | 0.5 (≈ 1.06 µM) | 4 (≈ 8.47 µM) | 32 (≈ 67.7 µM) | > 32 | – | – | – | – | – | – | – | – |
| O=C(O)c1cn(C2CC2)c2nc(N3CCC[C@H]3Cn3cc(CO)nn3)c(F)cc2c1=O | 32 (≈ 74.7 µM) | > 32 | 8 (≈ 18.7 µM) | 4 (≈ 9.34 µM) | 32 (≈ 74.7 µM) | 4 (≈ 9.34 µM) | 32 (≈ 74.7 µM) | 32 (≈ 74.7 µM) | 32 (≈ 74.7 µM) | – | – | – | – | – | – | – | – |
| COC(=O)[C@@H]1C[C@@H](n2cc(Cc3ccccc3)nn2)CN1c1nc2c(cc1F)c(=O)c(C(=O)O)cn2C1CC1 | > 32 | > 32 | 4 (≈ 7.51 µM) | 8 (≈ 15 µM) | > 32 | 16 (≈ 30 µM) | 32 (≈ 60.1 µM) | 32 (≈ 60.1 µM) | 32 (≈ 60.1 µM) | – | – | – | – | – | – | – | – |
| O=C(O)c1cn(C2CC2)c2nc(N3C[C@@H](O)[C@H](O)C3)c(F)cc2c1=O | 4 (≈ 11.5 µM) | > 32 | 2 (≈ 5.73 µM) | 2 (≈ 5.73 µM) | > 32 | 2 (≈ 5.73 µM) | 4 (≈ 11.5 µM) | 32 (≈ 91.6 µM) | 32 (≈ 91.6 µM) | – | – | – | – | – | – | – | – |
| O=C(O)c1cn(C2CC2)c2nc(N3CCC[C@H]3Cn3cc(-c4ccccc4)nn3)c(F)cc2c1=O | 1 (≈ 2.11 µM) | – | – | – | > 32 | 4 (≈ 8.43 µM) | > 32 | > 32 | – | – | – | – | – | – | – | – | – |
| O=C(O)c1cn(C2CC2)c2nc(N3CC4CC3C[S+]4[O-])c(F)cc2c1=O (stereo in doubt; 6.28) | – | > 32 | – | 0.25 (≈ 0.662 µM) | – | – | 1 (≈ 2.65 µM) | 32 (≈ 84.8 µM) | – | 4 (≈ 10.6 µM) | 0.5 (≈ 1.32 µM) | 4 (≈ 10.6 µM) | 1 (≈ 2.65 µM) | 32 (≈ 84.8 µM) | – | – | – |
| CN[C@H](CC(C)C)C(=O)N[C@H]1C(=O)N[C@@H](CC(N)=O)C(=O)N[C@H]2C(=O)N[C@H]3C(=O)N[C@H](C(=O)N[C@H](C(=O)O)c4cc(O)cc(O)c4-c4cc3ccc4O)[C@H](O)c3ccc(c(Cl)c3)Oc3cc2cc(c3O[C@@H]2O[C@H](CO)[C@@H](O)[C@H](O)[C@H]2O[C@H]2C[C@](C)(N)[C@H](O)[C@H](C)O2)Oc2ccc(cc2Cl)[C@H]1O [VANCOMYCIN] | – | – | 1 (≈ 0.69 µM) | 2 (≈ 1.38 µM) | – | 0.5 (≈ 0.345 µM) | – | – | – | – | – | – | – | – | – | – | – |
| O=C(O)c1cn(C2CC2)c2nc(N3CC4CC3C[S+]4[O-])c(F)cc2c1=O (stereo in doubt; 6.26) | – | – | – | – | – | – | – | – | 32 (≈ 84.8 µM) | 1 (≈ 2.65 µM) | 0.125 (≈ 0.331 µM) | 1 (≈ 2.65 µM) | 0.25 (≈ 0.662 µM) | – | 0.125 (≈ 0.331 µM) | 0.5 (≈ 1.32 µM) | 16 (≈ 42.4 µM) |
| O=C(O)c1cn(C2CC2)c2nc(N3CC4CC3CS4)c(F)cc2c1=O (stereo not given) | 0.016 (≈ 0.0443 µM) | > 32 | 0.031 (≈ 0.0858 µM) | 0.031 (≈ 0.0858 µM) | 0.125 (≈ 0.346 µM) | 0.125 (≈ 0.346 µM) | 0.125 (≈ 0.346 µM) | 2 (≈ 5.53 µM) | 32 (≈ 88.5 µM) | – | – | – | – | – | – | – | – |
| C[C@H](O)[C@@H]1C[C@@H](O)CN1c1nc2c(cc1F)c(=O)c(C(=O)O)cn2C1CC1 | 16 (≈ 42.4 µM) | > 32 | 1 (≈ 2.65 µM) | 2 (≈ 5.3 µM) | 32 (≈ 84.8 µM) | 4 (≈ 10.6 µM) | 8 (≈ 21.2 µM) | 32 (≈ 84.8 µM) | 32 (≈ 84.8 µM) | – | – | – | – | – | – | – | – |
